High-throughput results from PubChem BioAssay.
Rows were chosen to be rich in hits. Some 1.7% of all compounds tested hit in one or more screens of this group.
Neddyl block = inhibitors of cullin neddylation, primary screen, biochemical, TR-FRET, uHTS, NAE and Ubc12; NEDD8-conjugating enzyme Ubc12 (Homo sapiens) + NEDD8-activating enzyme E1 regulatory …; inhibition, % at 25 µM; actives 0.58% (n = 360,000); in the data active means inhibition above about 36%
Arr AP2 block = inhibitors of beta-arrestin/AP2 binding, primary screen, biochemical, GPCR trafficking, flow cytometry. FITC-arrestin peptide / GST-AP2 beads; AP2 beta2 appendage carries R879A mutation. inhibition, % at 10 µM. actives 0.31% (n = 340,000);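 active means inhibition above a set limit, near 3 SD of compounds lacking own fluorescence, cut at about 54% in these data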
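System: GST-AP2 R879A glutathione beads | Also added: FITC-arrestin peptide, 50 nM | Times: 12 min plus 1 h, RT | Signal: Bead flow cytometry, FITC channel | Buffer or medium: PBS with 0.05% Tween 20 and 0.1% BSA | Read-out basis: Percent drop in bead-associated FITC signal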
DSG3 Ab inh = inhibitors of pemphigus antibody binding to DSG3, primary screen, biochemical, bead-based, flow cytometry, scFv-GFP | Desmoglein-3 (Homo sapiens), P32926 | DSG3-coupled beads, scFv-anti-DSG3-GFP binding; hits give low values | binding (percent of control), % at 10 µM | actives 0.48% (n = 310,000) | AID 588358, 2011;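 active means binding more than 3 SD below its plate's average and above zero; inconclusive means below that plate limit but binding exactly zero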;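 further: hits lower antibody fragment binding to DSG3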
Target sequence (P32926 whole entry, looked up, the tested form may be a part): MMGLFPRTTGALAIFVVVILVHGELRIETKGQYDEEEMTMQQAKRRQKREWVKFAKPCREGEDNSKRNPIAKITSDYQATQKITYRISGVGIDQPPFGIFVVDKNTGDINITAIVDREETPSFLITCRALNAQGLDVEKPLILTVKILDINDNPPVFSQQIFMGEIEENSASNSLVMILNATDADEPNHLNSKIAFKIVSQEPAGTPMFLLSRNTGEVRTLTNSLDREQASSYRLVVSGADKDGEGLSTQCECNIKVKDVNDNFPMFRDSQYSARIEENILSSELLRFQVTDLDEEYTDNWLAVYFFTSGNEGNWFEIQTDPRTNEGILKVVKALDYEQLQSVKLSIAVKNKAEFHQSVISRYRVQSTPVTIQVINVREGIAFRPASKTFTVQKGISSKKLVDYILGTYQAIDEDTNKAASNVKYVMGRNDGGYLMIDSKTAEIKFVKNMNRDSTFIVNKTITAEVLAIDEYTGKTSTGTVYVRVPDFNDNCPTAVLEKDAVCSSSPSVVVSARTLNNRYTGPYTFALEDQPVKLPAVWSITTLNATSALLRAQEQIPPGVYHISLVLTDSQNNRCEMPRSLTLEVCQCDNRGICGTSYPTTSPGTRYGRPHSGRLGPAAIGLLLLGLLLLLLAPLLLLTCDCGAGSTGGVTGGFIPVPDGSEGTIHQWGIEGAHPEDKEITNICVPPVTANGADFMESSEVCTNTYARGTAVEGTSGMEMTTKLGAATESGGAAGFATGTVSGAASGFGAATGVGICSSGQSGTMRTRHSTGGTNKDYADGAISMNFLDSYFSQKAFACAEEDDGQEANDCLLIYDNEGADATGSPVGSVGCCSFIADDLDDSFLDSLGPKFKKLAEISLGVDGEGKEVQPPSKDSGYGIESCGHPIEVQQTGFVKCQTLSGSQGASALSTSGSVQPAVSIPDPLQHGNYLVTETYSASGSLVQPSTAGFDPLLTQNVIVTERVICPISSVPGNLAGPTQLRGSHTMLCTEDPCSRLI
Efflux pump inh = inhibitors of Candida efflux pumps in yeast, primary screen, S. cerevisiae, Nile Red, multiplex; S. cerevisiae Candida pump triplex; inhibition, % at 10 µM; actives 0.44% (n = 330,000); AID 485275, 2010;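 active means plate passing quality check with inhibition over a set limit, or well fluorescence over plate mean plus 4 SD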;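 further: Nile Red retained in pooled yeast measured as flow cytometry median fluorescence; higher means more Nile Red kept so more efflux inhibition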
Yeast cmpd fluor = compound fluorescence in yeast efflux pump counter-screen; fluorescence ratio to DMSO, % at 10 µM; actives 4% (n = 1,700); shares compounds with Efflux pump inh; S. cerevisiae AD/pABC3, flow cytometry;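 active means fluorescence ratio to DMSO above its plate's cutoff, the plate mean ratio plus 5 SD, cut at about 210% in these data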;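 further: unstained yeast with no Nile Red so the signal is compound autofluorescence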
CaMdr1 efflux inh = inhibitors of Candida albicans Mdr1 efflux, confirmation, flow cytometry, singleplex, Cherry Pick1 set; shares compounds with Efflux pump inh; S. cerevisiae AD/CaMDR1, Nile Red efflux; inhibition, % at 10 µM; actives 1% (n = 1,700); AID 588518, 2011; in the data active means inhibition above about 26%;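 further: higher means more Nile Red retained so more efflux inhibition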
CaCdr2 efflux inh = inhibitors of Candida albicans Cdr2 efflux pump, confirmation, S. cerevisiae AD/CaCDR2, flow cytometry, cherry pick 1, singleplex. Nile Red retention ratio vs DMSO, % at 10 µM. actives 4% (n = 1,700). shares compounds with Efflux pump inh. Nile Red retention; in the data active means Nile Red retention ratio vs DMSO above about 190%;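 further: higher ratio means more blocking of Cdr2 efflux of the dye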
CaCdr1 efflux inh = inhibitors of Candida albicans Cdr1 efflux pump, confirmation, S. cerevisiae AD/CaCDR1, flow cytometry, cherry pick 1, singleplex; shares compounds with Efflux pump inh; Nile Red efflux; inhibition, % at 10 µM; actives 1% (n = 1,700); AID 588522, 2011;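 active means inhibition above the screen-wide mean plus twice its standard deviation, cut at about 32% in these data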
Of the large screens only hits and unclear results are named; the others gave an inactive call (follow-up assays come after a bar, where shown).

Cc1cc(C)n2c(SCC(=O)N(C)C3CCS(=O)(=O)C3)nnc2n1 (centres undefined)	Efflux pump inh 0.6 | Yeast cmpd fluor inactive | CaMdr1 efflux inh inactive | CaCdr2 efflux inh inactive | CaCdr1 efflux inh inactive
O=C1CC(c2ccco2)CC(O)=C1C=NCCN1CCN(C(=O)Nc2ccc(Cl)cc2)CC1 (centres undefined)	none
Cn1cnc([N+](=O)[O-])c1S(=O)(=O)Oc1cccc2ccccc12	none (not shown: Neddyl block, Efflux pump inh)
Cc1ccc(-n2nc(C)c(NC(=O)CCl)c2C)cc1	Efflux pump inh 10 | Yeast cmpd fluor inactive | CaMdr1 efflux inh inactive | CaCdr2 efflux inh inactive | CaCdr1 efflux inh inactive
COCCCNC(=O)CN1C(=O)COc2ccc(S(=O)(=O)N3CCOCC3)cc21	none
Cc1ccc(C)c(CN2CCC(CNC(=O)CCc3nnc4ccc(N5CCC(C)CC5)nn34)CC2)c1	none
CN(C)CC/C=C1/c2ccccc2Sc2ccc(Cl)cc21	none | Yeast cmpd fluor inactive | CaMdr1 efflux inh inactive | CaCdr2 efflux inh inactive | CaCdr1 efflux inh inactive
C=CCNC(=S)NNC(=O)COc1ccc(Cl)cc1Cl	Efflux pump inh 15 | Yeast cmpd fluor inactive | CaMdr1 efflux inh inactive | CaCdr2 efflux inh inactive | CaCdr1 efflux inh inactive
CC1(C)Cc2c(sc(NC(=O)COc3ccc(Cl)cc3Cl)c2C(N)=O)C(C)(C)N1	Efflux pump inh 0.6 | Yeast cmpd fluor inactive | CaMdr1 efflux inh inactive | CaCdr2 efflux inh inactive | CaCdr1 efflux inh inactive
CC(C)NS(=O)(=O)c1ccc(NC(=S)NC(=O)c2ccc(-c3ccccc3)cc2)cc1	none
CCOc1ccc(-n2c(SCC(=O)Nc3cc(C)on3)nnc2-c2c[nH]c3ccccc23)cc1	none
O=C(NC1CCCC1)c1ccc(Cn2c(=O)[nH]c3ccsc3c2=O)cc1	none
CCOc1ccc(-c2c(C(=O)N/N=C/c3ccc(O)cc3)nnn2-c2nonc2N)cc1	none | Yeast cmpd fluor inactive | CaMdr1 efflux inh inactive | CaCdr2 efflux inh inactive | CaCdr1 efflux inh inactive
Cc1ccc(NS(=O)(=O)c2ccc3oc(=O)ccc3c2)cc1Cl	none
COc1ccc(Nc2nc(NN)nc(C)c2[N+](=O)[O-])cc1	none
O=c1c2ccccc2nc(/C=C/c2cc(Br)ccc2O)n1CCCO	none
CC(=O)Nc1cccc(NC(=O)Cc2cccs2)c1	none
c1ccc(C(c2ccccc2)c2noc(CN3CCC(c4ccncc4)CC3)n2)cc1	Efflux pump inh 5.2 | Yeast cmpd fluor inactive | CaMdr1 efflux inh inactive | CaCdr2 efflux inh inactive | CaCdr1 efflux inh inactive
COc1ccc(NC(=S)N2CCC(C(=O)c3ccc(F)cc3)CC2)c(OC)c1	none
COc1ccc2nc(NC(=O)c3ccoc3C)sc2c1	Efflux pump inh 7.5 (not shown: Neddyl block) | Yeast cmpd fluor inactive | CaMdr1 efflux inh inactive | CaCdr2 efflux inh inactive | CaCdr1 efflux inh inactive
Cc1cc(C)c2cc(CN(CCO)C(=O)NC3CCCCC3)c(=O)[nH]c2c1	none
COc1ccc(S(=O)(=O)N2CCOCC2)cc1NC(=O)COC(=O)CC1CC2CCC1C2 (centres undefined)	Efflux pump inh 0.8 (no result: DSG3 Ab inh) | Yeast cmpd fluor inactive | CaMdr1 efflux inh inactive | CaCdr2 efflux inh inactive | CaCdr1 efflux inh inactive
Cc1ccc(Oc2cc(NN3CCCCC3)c([N+](=O)[O-])cc2[N+](=O)[O-])c(Cl)c1	none
CN(C)S(=O)(=O)c1ccc(C(=O)OC2CCOC2=O)cc1 (centres undefined)	Efflux pump inh 1.5 (no result: DSG3 Ab inh) | Yeast cmpd fluor inactive | CaMdr1 efflux inh inactive | CaCdr2 efflux inh inactive | CaCdr1 efflux inh inactive
Cc1ccc(/C=C/c2ccc(N(C)C)cc2)[n+](C)c1	Efflux pump inh 4.4 | Yeast cmpd fluor active | CaMdr1 efflux inh 34.5 | CaCdr2 efflux inh inactive | CaCdr1 efflux inh inactive
COc1ccc(CC(=O)NCCCSc2ccccc2)cc1OC	none
COc1cc(OC)cc(C2C(C#N)=C(N)Oc3n[nH]c(-c4cccnc4)c32)c1 (centres undefined)	none
COc1ccc([N+](=O)[O-])cc1NC(=O)c1ccccc1N(C)S(C)(=O)=O	none
Cc1cccc(N(Cc2ccccc2)C(=O)CN2C(=O)NC3(CCCCC3C)C2=O)c1 (centres undefined)	none
Cc1ccc(C(=O)OCC(=O)NC(=O)c2ccccc2)o1	none
COc1cccc2c1O/C(=N\O)C(C(=O)Nc1cccc(Br)c1)C2 (centres undefined)	none
O=C(CSc1nnc(-c2ccccc2O)n1Cc1ccccc1)NNC(=O)c1ccccc1O	Efflux pump inh 29 | Yeast cmpd fluor inactive | CaMdr1 efflux inh inactive | CaCdr2 efflux inh inactive | CaCdr1 efflux inh inactive
O=C(Cn1cnc2c(cnn2-c2ccc(F)cc2)c1=O)N1CCN(c2ccccc2)CC1	none (no result: Efflux pump inh)
COc1cc(CNc2ccc(C(=O)O)cc2)cc(Br)c1OCC(=O)NC(C)(C)C	Efflux pump inh 21 | Yeast cmpd fluor inactive | CaMdr1 efflux inh inactive | CaCdr2 efflux inh inactive | CaCdr1 efflux inh inactive
S=C(NCCCN1CCOCC1)Nc1cccc(-c2nnc3n2CCCCC3)c1	none
O=C(N/C(=C/c1ccc([N+](=O)[O-])cc1)C(=O)N1CCOCC1)c1ccco1	none
COc1ccc(/C=N/OC/C(O)=C(\C#N)c2nc3ccccc3[nH]2)cc1	none
CCN(CC)c1ccc(/C=c2\sc3nnc(-c4ccccc4Cl)n3c2=O)cc1	Efflux pump inh 0.7 | Yeast cmpd fluor 271 | CaMdr1 efflux inh inactive | CaCdr2 efflux inh inactive | CaCdr1 efflux inh inactive
Cc1cccn2c(=O)nc(SCC(=O)NCc3ccc(F)cc3)nc12	none
C[C@H](CO)N1C[C@H](C)[C@@H](CN(C)C(=O)Nc2ccccc2)Oc2c(NC(=O)Nc3ccc(C(F)(F)F)cc3)cccc2C1=O	none
COc1ccc(NC2CC(=O)N(c3cc([N+](=O)[O-])ccc3C)C2=O)cc1 (centres undefined)	Efflux pump inh 1.1 | Yeast cmpd fluor inactive | CaMdr1 efflux inh inactive | CaCdr2 efflux inh inactive | CaCdr1 efflux inh inactive
